This passage reports IC50 and inhibition results from ChEMBL document CHEMBL2016570, “Synthesis, biological evaluation, and molecular docking studies of 1,3,4-thiadiazol-2-amide derivatives as novel anticancer agents” (Bioorg Med Chem, 2012).

One may read the IC50 as the concentration that inhibits the measured activity by half. The low end stands for inhibition by little substance, the high end for a need for much substance.

Activity calls are given as the source filed them. The rule behind the calls is not given here.

Assay [1] is described as follows: Inhibition of bovine brain FAK after 20 mins by turbidimetry. Also on record: species or system Bos taurus.
Assay [2] deals with MCF7. The assay can be described thus: Antiproliferative activity against human MCF7 cells after 48 hrs by MTT assay. The class given is functional, cell-based. Particulars: MCF7, 48 h. In short, it runs like this:
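MCF-7 cells were grown to log phase in RPMI 1640 with 10% FBS, diluted to 2 × 10⁴ cells/mL and seeded, then held 24 h at 37 °C, 5% CO₂. Compounds at pre-set concentrations went into six wells, with staurosporine as positive reference, for 48 h. MTT in PBS (2.5 mg/mL) was added, incubation ran overnight at 37 °C, and OD was read at 570 nm. Triplicate wells per concentration; assay run ≥3 times.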

Assay [3] deals with B16-F10. The assay can be described thus: Antiproliferative activity against mouse B16F10 cells after 48 hrs by MTT assay. It is filed as functional, cell-based. The conditions noted are these: B16-F10, 48 h. For orientation: Tetrazolium assays rely on reduction of a dye to a coloured formazan, in cell work by metabolically active cells.
The target in assay [4] is Focal adhesion kinase 1 (Homo sapiens) (UniProt Q05397). Kind of assay: Inhibition of FAK in human MCF7 cells at 2 to 8 uM by Western blot analysis. The class given is cell-based. In short, it runs like this:
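After treatment, cells were PBS-washed and lysed in Tris/NaCl/PMSF/Na₃VO₄/NP-40/glycerol buffer with phosphatase and protease inhibitors, then spun at 12,000g for 5 min. Protein was measured by BCA, resolved on 10% SDS–PAGE and transferred to PVDF. Membranes were blocked in 5% nonfat milk for 2 h at room temperature, probed with primary antibodies overnight at 4 °C, then HRP secondary. Representative of three independent experiments.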
A general note: A western blot detects proteins with antibodies after separation by electrophoresis.

Chain of Focal adhesion kinase 1 (Homo sapiens) (Q05397 2-1052 limits assumed): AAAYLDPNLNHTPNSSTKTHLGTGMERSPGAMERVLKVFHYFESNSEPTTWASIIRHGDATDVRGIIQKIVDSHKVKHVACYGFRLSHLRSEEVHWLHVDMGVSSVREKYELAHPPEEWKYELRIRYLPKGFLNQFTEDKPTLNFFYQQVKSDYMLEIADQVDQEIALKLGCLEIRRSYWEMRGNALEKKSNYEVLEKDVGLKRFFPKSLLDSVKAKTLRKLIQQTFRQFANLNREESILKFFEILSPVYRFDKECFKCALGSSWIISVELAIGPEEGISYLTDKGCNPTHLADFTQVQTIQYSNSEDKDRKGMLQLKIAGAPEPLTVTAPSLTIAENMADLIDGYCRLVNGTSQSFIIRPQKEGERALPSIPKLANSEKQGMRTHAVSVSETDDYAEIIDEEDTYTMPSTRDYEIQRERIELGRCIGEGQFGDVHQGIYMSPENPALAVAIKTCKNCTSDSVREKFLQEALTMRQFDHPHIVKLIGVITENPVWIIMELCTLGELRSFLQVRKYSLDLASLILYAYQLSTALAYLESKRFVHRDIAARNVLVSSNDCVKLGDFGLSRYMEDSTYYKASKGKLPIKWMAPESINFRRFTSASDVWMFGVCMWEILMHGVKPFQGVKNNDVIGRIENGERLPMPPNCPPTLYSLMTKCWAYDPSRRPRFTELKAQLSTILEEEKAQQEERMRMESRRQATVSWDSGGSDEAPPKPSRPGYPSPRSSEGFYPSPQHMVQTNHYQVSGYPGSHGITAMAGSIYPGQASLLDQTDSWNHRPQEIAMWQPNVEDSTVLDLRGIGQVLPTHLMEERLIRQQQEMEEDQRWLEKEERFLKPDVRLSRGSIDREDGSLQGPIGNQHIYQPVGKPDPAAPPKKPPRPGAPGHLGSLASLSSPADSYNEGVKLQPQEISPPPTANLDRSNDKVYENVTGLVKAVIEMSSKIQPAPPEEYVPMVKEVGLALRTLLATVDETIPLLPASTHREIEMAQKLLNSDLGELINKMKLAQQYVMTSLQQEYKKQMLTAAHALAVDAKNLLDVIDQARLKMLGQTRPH

For the compound `O=C(Nc1nnc(-c2ccccc2)s1)c1cc(Cl)ccc1O`, the IC50 in assay [1] was 6.89 µM; in assay [2], 1120 nM; in assay [3], 1140 nM.

For `O=C(Nc1nnc(-c2ccccc2)s1)c1ccc(F)cc1`, the IC50 in assay [1] was found to be 14 µM; in assay [2], 4850 nM; in assay [3], 4360 nM.

Consider `O=C(Nc1nnc(-c2ccccc2)s1)c1cccnc1`, for which the IC50 in assay [1] was 18.6 µM; in assay [2], 8220 nM; in assay [3], 6180 nM.

In the case of `O=C(Nc1nnc(-c2ccc(Cl)cc2)s1)c1cc(Br)ccc1O`, the IC50 stood at 5.85 µM in assay [1], 670 nM in assay [2] and 560 nM in assay [3].

As to `O=C(Nc1nnc(-c2ccccc2)s1)c1ccccc1O`, the values for the IC50 in assay [1], in assay [2] and in assay [3] were 9.36 µM, 2760 nM and 2020 nM, respectively.

For the compound `O=C(Nc1nnc(-c2ccc(F)cc2)s1)c1ccccc1O`, the IC50 in assay [1] stood at 7.02 µM; in assay [2], 1210 nM; in assay [3] it was 1160 nM.

Turning to `COc1ccc(-c2nnc(NC(=O)c3ccccc3)s2)cc1`, the IC50 came out at 7.71 µM in assay [1], 1550 nM in assay [2] and 1580 nM in assay [3].

In the case of `O=C(Nc1nnc(-c2ccc(F)cc2)s1)c1cc(Cl)ccc1O`, the IC50 in assay [1] came to 6.13 µM; in assay [2], 750 nM; in assay [3], 680 nM.

Turning to `O=C(Nc1nnc(-c2ccccc2)s1)c1cc(Br)ccc1O`, the values for the IC50 in assay [1], in assay [2] and in assay [3] were 7.25 µM, 1280 nM and 1280 nM, respectively.

Take `O=C(Cc1ccccc1)Nc1nnc(-c2ccc(Br)cc2)s1`: the IC50 in assay [1] was 21.5 µM; in assay [2], 7520 nM; in assay [3], 9060 nM.

In the case of `O=C(Nc1nnc(-c2ccccc2)s1)c1ccc(Cl)cc1`, the half-inhibitory concentration (IC50) was determined as 11.9 µM in assay [1], 4490 nM in assay [2] and 4650 nM in assay [3].

As to `Cc1ccc(C(=O)Nc2nnc(-c3ccccc3)s2)cc1`, the IC50 in assay [1] came out at 9.84 µM; in assay [2], 3280 nM; in assay [3], 2760 nM.

Regarding `Cc1ccc(-c2nnc(NC(=O)c3ccccc3)s2)cc1`, the 50% inhibitory concentration (IC50) in assay [1] stood at 11.7 µM; in assay [2], 3570 nM; in assay [3], 3520 nM.

Regarding `O=C(Nc1nnc(-c2ccc(F)cc2)s1)c1ccccc1`, the results for the concentration for half-maximal inhibition (IC50) in assay [1], in assay [2] and in assay [3] were 15.5 µM, 5350 nM and 4750 nM, respectively.

Regarding `COc1ccc(-c2nnc(NC(=O)c3cccnc3)s2)cc1`, the IC50 in assay [1] is 9.75 µM; in assay [2], 2990 nM; in assay [3], 2360 nM.

In assay [2], `CN[C@@H]1C[C@H]2O[C@@](C)([C@@H]1OC)n1c3ccccc3c3c4c(c5c6ccccc6n2c5c31)C(=O)NC4` [STAUROSPORINE] had an IC50 of 3070 nM.

For `O=C(Nc1nnc(-c2ccc(F)cc2)s1)c1cc(Br)ccc1O`, the concentration for half-maximal inhibition (IC50) in assay [1] was determined as 6.41 µM; in assay [2], 860 nM; in assay [3] it was 1020 nM.

Turning to `Cc1ccc(-c2nnc(NC(=O)c3ccccc3O)s2)cc1`, the IC50 in assay [1] was determined as 8.54 µM; in assay [2] it was 2360 nM; in assay [3], 1970 nM.

As for `O=C(Nc1nnc(-c2ccc(Cl)cc2)s1)c1cc(Cl)ccc1O`, the IC50 in assay [1] came to 5.32 µM; in assay [2] it was 450 nM; in assay [3] it was 310 nM. Also, the inhibition entry in assay [4] was “Active”.

For `O=C(Nc1nnc(-c2ccc(Cl)cc2)s1)c1ccccc1`, the IC50 came out at 12.7 µM in assay [1], 4850 nM in assay [2] and 4060 nM in assay [3].

Turning to `COc1ccc(C(=O)Nc2nnc(-c3ccccc3)s2)cc1`, the IC50 is 7.89 µM in assay [1], 1830 nM in assay [2] and 1750 nM in assay [3].

Take `O=C(Nc1nnc(-c2ccccc2)s1)c1ccccc1`: the IC50 in assay [1] stood at 16.2 µM; in assay [2] it was 5870 nM; in assay [3], 5150 nM.

As for `O=C(Cc1ccccc1)Nc1nnc(-c2ccc(Cl)cc2)s1`, the half-maximal inhibitory concentration (IC50) in assay [1] turned out to be 19.7 µM; in assay [2] it was 6470 nM; in assay [3], 8230 nM.

For the compound `COc1ccc(-c2nnc(NC(=O)c3ccccc3O)s2)cc1`, the IC50 was 7.47 µM in assay [1], 2170 nM in assay [2] and 1390 nM in assay [3].

For the compound `Cc1ccc(-c2nnc(NC(=O)c3cccnc3)s2)cc1`, the concentration for half-maximal inhibition (IC50) in assay [1] is 12.4 µM; in assay [2] it was 4520 nM; in assay [3], 3880 nM.

For `O=C(Nc1nnc(-c2ccc(Cl)cc2)s1)c1ccccc1O`, the results for the IC50 in assay [1], in assay [2] and in assay [3] were 6.79 µM, 1020 nM and 1150 nM, respectively.
